In ChEMBL document CHEMBL4406921, “Discovery of Axelopran (TD-1211): A Peripherally Restricted μ-Opioid Receptor Antagonist” (ACS Med Chem Lett, 2019):

Tested on: not listed separately
Assay: Oral bioavailability in Sprague-Dawley rat at 5 mg/kg administered via gavage
Assay type: ADME, organism-based
Conditions: in vivo

SMILES | bioavailability
CS(=O)(=O)CC(=O)N(CCN1[C@@H]2CC[C@H]1C[C@@H](c1cccc(C(N)=O)c1)C2)CC1CCCCC1 | 60%
NC(=O)c1cccc([C@H]2C[C@H]3CC[C@@H](C2)N3CCN(CC2CCC(F)(F)CC2)C(=O)CO)c1 | 30%
NC(=O)c1cccc([C@H]2C[C@H]3CC[C@@H](C2)N3CCN(CC2CCCCC2)C(=O)CO)c1 | 61%

Target: Delta-type opioid receptor (Homo sapiens, UniProt P41143)
Sequence (P41143 whole entry): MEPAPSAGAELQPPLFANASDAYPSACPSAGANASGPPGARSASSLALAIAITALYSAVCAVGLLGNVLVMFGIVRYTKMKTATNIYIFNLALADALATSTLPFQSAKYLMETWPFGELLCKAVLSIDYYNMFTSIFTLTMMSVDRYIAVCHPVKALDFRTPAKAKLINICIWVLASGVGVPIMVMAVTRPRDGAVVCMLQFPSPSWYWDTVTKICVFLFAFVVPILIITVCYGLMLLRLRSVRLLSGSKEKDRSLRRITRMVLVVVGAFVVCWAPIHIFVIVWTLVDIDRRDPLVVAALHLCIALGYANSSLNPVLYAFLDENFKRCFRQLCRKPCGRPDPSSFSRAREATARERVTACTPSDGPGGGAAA
Assay: Displacement of [3H]-DPN from recombinant human delta opioid receptor expressed in CHO-K1 cell membranes by radioligand binding assay
Conditions: not given
How it was run: (§1)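 Membranes from CHO-K1 cells stably transfected with human recombinant μ or δ receptor, or guinea pig κ receptor; competition with [3H]-DPN radioligand; affinity reported as pKi.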

SMILES | Ki
CS(=O)(=O)CC(=O)N(CCN1[C@@H]2CC[C@H]1C[C@@H](c1cccc(C(N)=O)c1)C2)CC1CCCCC1 | 1.26 nM
NC(=O)c1cccc([C@H]2C[C@H]3CC[C@@H](C2)N3CCN(CC2CCC(F)(F)CC2)C(=O)CO)c1 | 12.6 nM
NC(=O)c1cccc([C@H]2C[C@H]3CC[C@@H](C2)N3CCN(CC2CCCCC2)C(=O)CO)c1 | 3.98 nM

Target: Kappa-type opioid receptor (Cavia porcellus, UniProt P41144)
Sequence (P41144 whole entry): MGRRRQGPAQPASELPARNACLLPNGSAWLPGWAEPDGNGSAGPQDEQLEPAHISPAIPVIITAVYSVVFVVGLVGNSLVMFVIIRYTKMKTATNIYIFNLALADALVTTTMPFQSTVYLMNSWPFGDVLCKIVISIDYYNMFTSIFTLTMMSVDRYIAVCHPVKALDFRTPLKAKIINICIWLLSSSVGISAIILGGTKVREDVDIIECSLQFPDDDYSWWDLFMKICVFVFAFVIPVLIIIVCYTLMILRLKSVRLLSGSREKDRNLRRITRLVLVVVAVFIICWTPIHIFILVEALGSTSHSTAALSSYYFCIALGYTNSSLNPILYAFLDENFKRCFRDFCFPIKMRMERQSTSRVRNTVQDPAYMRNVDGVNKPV
Assay: Displacement of [3H]-DPN from guinea pig kappa opioid receptor expressed in CHO-K1 cell membranes by radioligand binding assay
Conditions: not given
How it was run: as §1

SMILES | Ki
CS(=O)(=O)CC(=O)N(CCN1[C@@H]2CC[C@H]1C[C@@H](c1cccc(C(N)=O)c1)C2)CC1CCCCC1 | 0.1 nM
NC(=O)c1cccc([C@H]2C[C@H]3CC[C@@H](C2)N3CCN(CC2CCC(F)(F)CC2)C(=O)CO)c1 | 0.251 nM
NC(=O)c1cccc([C@H]2C[C@H]3CC[C@@H](C2)N3CCN(CC2CCCCC2)C(=O)CO)c1 | 0.126 nM

Tested on: not listed separately
Assay: Cmax in Sprague-Dawley rat at 5 mg/kg, po administered via gavage
Assay type: ADME, organism-based
Parameters: dose 5 mg/kg, route oral
Conditions: in vivo

SMILES | Cmax
CS(=O)(=O)CC(=O)N(CCN1[C@@H]2CC[C@H]1C[C@@H](c1cccc(C(N)=O)c1)C2)CC1CCCCC1 | 880 ng/mL
NC(=O)c1cccc([C@H]2C[C@H]3CC[C@@H](C2)N3CCN(CC2CCC(F)(F)CC2)C(=O)CO)c1 | 390 ng/mL
NC(=O)c1cccc([C@H]2C[C@H]3CC[C@@H](C2)N3CCN(CC2CCCCC2)C(=O)CO)c1 | 290 ng/mL

Tested on: not listed separately
Assay: Permeability coefficient, Kp in human Caco2 cells
Assay type: ADME, cell-based
Conditions: Caco-2, read-out: Kp

SMILES | Papp
CS(=O)(=O)CC(=O)N(CCN1[C@@H]2CC[C@H]1C[C@@H](c1cccc(C(N)=O)c1)C2)CC1CCCCC1 | 18 ×10⁻⁶ cm/s
NC(=O)c1cccc([C@H]2C[C@H]3CC[C@@H](C2)N3CCN(CC2CCC(F)(F)CC2)C(=O)CO)c1 | 14 ×10⁻⁶ cm/s
NC(=O)c1cccc([C@H]2C[C@H]3CC[C@@H](C2)N3CCN(CC2CCCCC2)C(=O)CO)c1 | 40 ×10⁻⁶ cm/s

Tested on: not listed separately
Assay: Half life in rat liver microsomes at 3 uM
Assay type: ADME, Microsome
Conditions: not given

SMILES | half-life at 3 µM
CS(=O)(=O)CC(=O)N(CCN1[C@@H]2CC[C@H]1C[C@@H](c1cccc(C(N)=O)c1)C2)CC1CCCCC1 | 0.833 h
NC(=O)c1cccc([C@H]2C[C@H]3CC[C@@H](C2)N3CCN(CC2CCC(F)(F)CC2)C(=O)CO)c1 | 1.5 h
NC(=O)c1cccc([C@H]2C[C@H]3CC[C@@H](C2)N3CCN(CC2CCCCC2)C(=O)CO)c1 | 1.28 h

Tested on: Mus musculus
Assay: Inhibition of morphine-induced delays in gastric emptying in po dosed ICR mouse administered via gavage pretreated with compound and 30 mins later injected with morphine followed 5 mins later by ingestion of test meal and measured after 60 mins
Assay type: functional
Conditions: not given
How it was run: (§2)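 Mice dosed orally; reversal of morphine-induced delay in intestinal transit, delay in gastric emptying, or hot plate antinociception measured; dose-dependent responses fitted to give ID50 in mg/kg.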

SMILES | inhibition
CS(=O)(=O)CC(=O)N(CCN1[C@@H]2CC[C@H]1C[C@@H](c1cccc(C(N)=O)c1)C2)CC1CCCCC1 | Dose-dependent effect
NC(=O)c1cccc([C@H]2C[C@H]3CC[C@@H](C2)N3CCN(CC2CCC(F)(F)CC2)C(=O)CO)c1 | Dose-dependent effect
NC(=O)c1cccc([C@H]2C[C@H]3CC[C@@H](C2)N3CCN(CC2CCCCC2)C(=O)CO)c1 | Dose-dependent effect

Same assay, conditions: read-out: ID50 (the source's name)

SMILES | ED50
CS(=O)(=O)CC(=O)N(CCN1[C@@H]2CC[C@H]1C[C@@H](c1cccc(C(N)=O)c1)C2)CC1CCCCC1 | 0.33 mg/kg
NC(=O)c1cccc([C@H]2C[C@H]3CC[C@@H](C2)N3CCN(CC2CCC(F)(F)CC2)C(=O)CO)c1 | 0.03 mg/kg
NC(=O)c1cccc([C@H]2C[C@H]3CC[C@@H](C2)N3CCN(CC2CCCCC2)C(=O)CO)c1 | 0.046 mg/kg

Tested on: Mus musculus
Assay: Inhibition of morphine-induced delays in intestinal transit in po dosed ICR mouse administered via gavage pretreated with compound and 30 mins later injected with morphine followed 5 mins later by ingestion of test meal and measured after 60 mins
Assay type: functional
Conditions: not given
How it was run: as §2

SMILES | inhibition
CS(=O)(=O)CC(=O)N(CCN1[C@@H]2CC[C@H]1C[C@@H](c1cccc(C(N)=O)c1)C2)CC1CCCCC1 | Dose-dependent effect
NC(=O)c1cccc([C@H]2C[C@H]3CC[C@@H](C2)N3CCN(CC2CCC(F)(F)CC2)C(=O)CO)c1 | Dose-dependent effect
NC(=O)c1cccc([C@H]2C[C@H]3CC[C@@H](C2)N3CCN(CC2CCCCC2)C(=O)CO)c1 | Dose-dependent effect

Same assay, conditions: read-out: ID50 (the source's name)

SMILES | ED50
CS(=O)(=O)CC(=O)N(CCN1[C@@H]2CC[C@H]1C[C@@H](c1cccc(C(N)=O)c1)C2)CC1CCCCC1 | 0.49 mg/kg
NC(=O)c1cccc([C@H]2C[C@H]3CC[C@@H](C2)N3CCN(CC2CCC(F)(F)CC2)C(=O)CO)c1 | 0.23 mg/kg
NC(=O)c1cccc([C@H]2C[C@H]3CC[C@@H](C2)N3CCN(CC2CCCCC2)C(=O)CO)c1 | 0.1 mg/kg

Tested on: not listed separately
Assay: AUC(0 to t) in Sprague-Dawley rat at 5 mg/kg, po administered via gavage
Assay type: ADME, organism-based
Conditions: in vivo

SMILES | AUC(0-t)
CS(=O)(=O)CC(=O)N(CCN1[C@@H]2CC[C@H]1C[C@@H](c1cccc(C(N)=O)c1)C2)CC1CCCCC1 | 1300 ng·h/mL
NC(=O)c1cccc([C@H]2C[C@H]3CC[C@@H](C2)N3CCN(CC2CCC(F)(F)CC2)C(=O)CO)c1 | 1200 ng·h/mL
NC(=O)c1cccc([C@H]2C[C@H]3CC[C@@H](C2)N3CCN(CC2CCCCC2)C(=O)CO)c1 | 430 ng·h/mL

Target: T1, Mu-type opioid receptor (Homo sapiens, UniProt P35372)
T1 sequence (P35372 whole entry): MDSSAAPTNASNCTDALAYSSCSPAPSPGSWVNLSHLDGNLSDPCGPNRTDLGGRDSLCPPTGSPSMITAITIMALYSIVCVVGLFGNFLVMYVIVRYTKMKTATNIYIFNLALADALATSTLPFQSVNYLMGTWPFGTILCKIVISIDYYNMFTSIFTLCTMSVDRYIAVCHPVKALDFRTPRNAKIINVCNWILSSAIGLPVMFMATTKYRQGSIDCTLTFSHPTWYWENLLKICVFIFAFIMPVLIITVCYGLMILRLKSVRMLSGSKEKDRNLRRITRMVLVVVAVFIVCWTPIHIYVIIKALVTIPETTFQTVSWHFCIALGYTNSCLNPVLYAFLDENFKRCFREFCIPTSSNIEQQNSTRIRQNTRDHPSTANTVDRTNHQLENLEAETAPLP
Assay: Antagonist activity at human recombinant mu opioid receptor expressed in CHO-K1 cell membranes assessed as intrinsic activity at 10 pM to 20 uM incubated for 30 mins in presence of Eu-GTP by DELFIA GTP binding assay relative to DAMGO
Conditions: not given

SMILES | Intrinsic activity
CS(=O)(=O)CC(=O)N(CCN1[C@@H]2CC[C@H]1C[C@@H](c1cccc(C(N)=O)c1)C2)CC1CCCCC1 | 0%
NC(=O)c1cccc([C@H]2C[C@H]3CC[C@@H](C2)N3CCN(CC2CCC(F)(F)CC2)C(=O)CO)c1 | -5%
NC(=O)c1cccc([C@H]2C[C@H]3CC[C@@H](C2)N3CCN(CC2CCCCC2)C(=O)CO)c1 | -3%

Tested on: not listed separately
Assay: Half life in human liver microsomes at 3 uM
Assay type: ADME, Microsome
Conditions: not given

SMILES | half-life at 3 µM
CS(=O)(=O)CC(=O)N(CCN1[C@@H]2CC[C@H]1C[C@@H](c1cccc(C(N)=O)c1)C2)CC1CCCCC1 | 1.5 h
NC(=O)c1cccc([C@H]2C[C@H]3CC[C@@H](C2)N3CCN(CC2CCC(F)(F)CC2)C(=O)CO)c1 | 1.5 h
NC(=O)c1cccc([C@H]2C[C@H]3CC[C@@H](C2)N3CCN(CC2CCCCC2)C(=O)CO)c1 | 1.32 h

Species: Mus musculus
Assay: Peripheral selectivity index, ratio of ID50 for inhibition of morphine-induced antinociceptive activity in ICR mouse to ID50 for inhibition of morphine-induced delays in intestinal transit in ICR mouse
Assay type: functional
Conditions: not given
How it was run: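 Mice were dosed orally with antagonist at several doses and challenged with morphine. ID50 values were taken from dose-dependent reversal of morphine-induced hot plate antinociception (CNS) and of morphine-induced delay in intestinal transit (peripheral). The index is the hot plate ID50 divided by the intestinal transit ID50.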

SMILES | Selectivity Index
CS(=O)(=O)CC(=O)N(CCN1[C@@H]2CC[C@H]1C[C@@H](c1cccc(C(N)=O)c1)C2)CC1CCCCC1 | 49
NC(=O)c1cccc([C@H]2C[C@H]3CC[C@@H](C2)N3CCN(CC2CCC(F)(F)CC2)C(=O)CO)c1 | 19
NC(=O)c1cccc([C@H]2C[C@H]3CC[C@@H](C2)N3CCN(CC2CCCCC2)C(=O)CO)c1 | 42

Target: T1, Mu-type opioid receptor
Assay: Displacement of [3H]-DPN from recombinant human mu opioid receptor expressed in CHO-K1 cell membranes by radioligand binding assay
Conditions: not given
How it was run: as §1

SMILES | Ki
CS(=O)(=O)CC(=O)N(CCN1[C@@H]2CC[C@H]1C[C@@H](c1cccc(C(N)=O)c1)C2)CC1CCCCC1 | 0.1 nM
NC(=O)c1cccc([C@H]2C[C@H]3CC[C@@H](C2)N3CCN(CC2CCC(F)(F)CC2)C(=O)CO)c1 | 0.126 nM
NC(=O)c1cccc([C@H]2C[C@H]3CC[C@@H](C2)N3CCN(CC2CCCCC2)C(=O)CO)c1 | 0.1 nM

Tested on: not listed separately
Assay: Half life in Sprague-Dawley rat at 5 mg/kg, po administered via gavage
Assay type: ADME, organism-based
Conditions: in vivo

SMILES | half-life
CS(=O)(=O)CC(=O)N(CCN1[C@@H]2CC[C@H]1C[C@@H](c1cccc(C(N)=O)c1)C2)CC1CCCCC1 | 1 h
NC(=O)c1cccc([C@H]2C[C@H]3CC[C@@H](C2)N3CCN(CC2CCC(F)(F)CC2)C(=O)CO)c1 | 2 h
NC(=O)c1cccc([C@H]2C[C@H]3CC[C@@H](C2)N3CCN(CC2CCCCC2)C(=O)CO)c1 | 1.3 h

Species: Mus musculus
Assay: Peripheral selectivity index, ratio of ID50 for inhibition of morphine-induced delays in gastric emptying in ICR mouse to ID50 for inhibition of morphine-induced delays in intestinal transit in ICR mouse
Assay type: functional
Conditions: not given

SMILES | Selectivity Index
CS(=O)(=O)CC(=O)N(CCN1[C@@H]2CC[C@H]1C[C@@H](c1cccc(C(N)=O)c1)C2)CC1CCCCC1 | 73
NC(=O)c1cccc([C@H]2C[C@H]3CC[C@@H](C2)N3CCN(CC2CCC(F)(F)CC2)C(=O)CO)c1 | 147
NC(=O)c1cccc([C@H]2C[C@H]3CC[C@@H](C2)N3CCN(CC2CCCCC2)C(=O)CO)c1 | 91

Tested on: Mus musculus
Assay: Inhibition of morphine-induced antinociceptive activity in po dosed ICR mouse administered via gavage pretreated with compound and 30 mins later injected with morphine and measured after 30 mins by hot plate test
Assay type: functional
Conditions: not given
How it was run: as §2

SMILES | inhibition
CS(=O)(=O)CC(=O)N(CCN1[C@@H]2CC[C@H]1C[C@@H](c1cccc(C(N)=O)c1)C2)CC1CCCCC1 | Dose-dependent effect
NC(=O)c1cccc([C@H]2C[C@H]3CC[C@@H](C2)N3CCN(CC2CCC(F)(F)CC2)C(=O)CO)c1 | Dose-dependent effect
NC(=O)c1cccc([C@H]2C[C@H]3CC[C@@H](C2)N3CCN(CC2CCCCC2)C(=O)CO)c1 | Dose-dependent effect

Same assay, conditions: read-out: ID50 (the source's name)

SMILES | ED50
CS(=O)(=O)CC(=O)N(CCN1[C@@H]2CC[C@H]1C[C@@H](c1cccc(C(N)=O)c1)C2)CC1CCCCC1 | 24 mg/kg
NC(=O)c1cccc([C@H]2C[C@H]3CC[C@@H](C2)N3CCN(CC2CCC(F)(F)CC2)C(=O)CO)c1 | 4.4 mg/kg
NC(=O)c1cccc([C@H]2C[C@H]3CC[C@@H](C2)N3CCN(CC2CCCCC2)C(=O)CO)c1 | 4.2 mg/kg

Tested on: not listed separately
Assay: Half life in dog liver microsomes at 3 uM
Assay type: ADME, Canis lupus familiaris, Microsome
Conditions: not given

SMILES | half-life at 3 µM
CS(=O)(=O)CC(=O)N(CCN1[C@@H]2CC[C@H]1C[C@@H](c1cccc(C(N)=O)c1)C2)CC1CCCCC1 | 0.467 h
NC(=O)c1cccc([C@H]2C[C@H]3CC[C@@H](C2)N3CCN(CC2CCC(F)(F)CC2)C(=O)CO)c1 | 1.5 h
NC(=O)c1cccc([C@H]2C[C@H]3CC[C@@H](C2)N3CCN(CC2CCCCC2)C(=O)CO)c1 | 0.3 h
